# Laboratory results reported in ChEMBL document CHEMBL4145675, “2-Phenylquinoline S. aureus NorA Efflux Pump Inhibitors: Evaluation of the Importance of Methoxy Group Introduction” (J Med Chem, 2018).
# Activity calls are given as the source filed them. No cut-off for these calls is given here.
# How the values were obtained:
# Staphylococcus aureus [1] = experiment: Antimicrobial activity against Staphylococcus aureus SA-1199B expressing wild type norA by microdilution method; type: organism-based; details: in vivo
# Summary of the method: (§1)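 Broth microdilution MIC per CLSI guidelines. ATCC 25923 is norA wild-type. SA-1199B overexpresses norA and carries an A116E GrlA substitution.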
# [2] = molecular target: T1, Quinolone resistance protein NorA (Staphylococcus aureus) (UniProt P0A0J7); experiment: Inhibition of NorA in Staphylococcus aureus SA-K2378 assessed as synergistic potentiation of ciprofloxacin-induced antimicrobial activity at 0.78 to 100 ug/ml by microdilution method based Checkerboard assay
# T1 sequence (whole entry): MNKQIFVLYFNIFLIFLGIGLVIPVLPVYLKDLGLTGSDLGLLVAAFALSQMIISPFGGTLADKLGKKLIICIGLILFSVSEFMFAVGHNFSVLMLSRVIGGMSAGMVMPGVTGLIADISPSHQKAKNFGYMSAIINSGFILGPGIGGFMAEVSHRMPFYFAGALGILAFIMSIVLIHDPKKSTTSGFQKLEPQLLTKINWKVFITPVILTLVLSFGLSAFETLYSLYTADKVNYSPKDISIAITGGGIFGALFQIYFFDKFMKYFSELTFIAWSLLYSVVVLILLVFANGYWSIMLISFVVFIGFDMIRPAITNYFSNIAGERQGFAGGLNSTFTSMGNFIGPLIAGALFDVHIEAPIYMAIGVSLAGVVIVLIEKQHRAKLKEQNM
# [3] = molecular target: T1, Quinolone resistance protein NorA (Staphylococcus aureus); experiment: Inhibition of NorA in Staphylococcus aureus SA-1199B expressing GrlA A116E mutant assessed as minimal potentiating drug concentration causing 8 fold reduction in ciprofloxacin MIC by microdilution method based Checkerboard assay
# [4] = molecular target: T1, Quinolone resistance protein NorA (Staphylococcus aureus); experiment: Inhibition of NorA in Staphylococcus aureus SA-1199B expressing GrlA A116E mutant assessed as synergistic potentiation of ciprofloxacin-induced antimicrobial activity at 0.78 ug/ml by microdilution method based Checkerboard assay
# [5] = molecular target: Quinolone resistance protein NorA (Staphylococcus aureus, UniProt P0A0J7, A116E); experiment: Inhibition of NorA in Staphylococcus aureus SA-1199B expressing GrlA A116E mutant assessed as reduction in EtBr efflux incubated for 5 mins by fluorescence based assay
# Summary of the method: (§2)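 Cells were grown overnight in cation-supplemented Mueller-Hinton broth at 35 °C and subcultured to OD600 0.7–0.8. They were loaded at OD600 0.8 with 25 µM EtBr plus 100 µM CCCP (final) for 20 min at room temperature. Cells were then resuspended in fresh broth with or without compound, 50 µM for the single-point screen or a concentration series for IC50. Fluorescence (ex 485/em 645 nm) was read for 5 min. Inhibition was calculated from the fluorescence decrease versus untreated cells. Biological triplicate, each run twice.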
# [6] = molecular target: T1, Quinolone resistance protein NorA (Staphylococcus aureus); experiment: Inhibition of NorA in Staphylococcus aureus SA-1199B expressing GrlA A116E mutant assessed as reduction in EtBr efflux at 50 uM incubated for 5 mins by fluorescence based assay; summary of the method: as §2
# Staphylococcus aureus [7] = experiment: Synergistic potentiation of ciprofloxacin-induced antimicrobial activity against Staphylococcus aureus SA-1199 at 0.78 to 100 ug/ml by microdilution method based Checkerboard assay; type: functional, organism-based
# Staphylococcus aureus [8] = experiment: Antimicrobial activity against Staphylococcus aureus SA-1199B expressing wild type norA and co-expressing GrlA A116E mutant by microdilution method; type: organism-based; details: in vivo
# Summary of the method: (§3)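 CLSI broth microdilution MIC of the compound alone. Strains: SA-K1902 (norA deleted), SA-K2378 (SA-K1902 carrying norA plus its promoter on multicopy plasmid pCU1), SA-1199B (norA overexpressing, GrlA A116E).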
# [9] = molecular target: T1, Quinolone resistance protein NorA (Staphylococcus aureus); experiment: Inhibition of NorA in Staphylococcus aureus SA-1199B expressing GrlA A116E mutant assessed as synergistic potentiation of ciprofloxacin-induced antimicrobial activity at 0.78 to 100 ug/ml by microdilution method based Checkerboard assay
# Staphylococcus aureus [10] = experiment: Antimicrobial activity against Staphylococcus aureus ATCC 25923 by microdilution method; type: organism-based; details: in vivo; summary of the method: as §1
# Staphylococcus aureus [11] = experiment: Synergistic potentiation of ciprofloxacin-induced antimicrobial activity against norA deleted Staphylococcus aureus SA-K1902 at 0.78 to 100 ug/ml by microdilution method based Checkerboard assay; type: functional, organism-based
# Staphylococcus aureus [12] = experiment: Synergistic potentiation of ciprofloxacin-induced antimicrobial activity against wild type Staphylococcus aureus ATCC 25923 at 0.78 to 100 ug/ml by microdilution method based Checkerboard assay; type: functional, organism-based
# [13] = Cytotoxicity in human HepG2 cells assessed as reduction in cell viability incubated for 24 hrs by ATP bioluminescence assay; type: cell-based
# Summary of the method: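 Cells were grown to confluence overnight in RPMI 1640 with 10% heat-inactivated fetal calf serum, penicillin and streptomycin. Monolayers were exposed for 24 h at 37 °C to scalar concentrations (0-250 µg/mL). Viability was read by ATP bioluminescence, each concentration in triplicate. CC50 is the concentration reducing cell number by 50% versus untreated controls.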
# Staphylococcus aureus [14] = experiment: Antimicrobial activity against NorA overexpressing Staphylococcus aureus SA-K2378 by microdilution method; type: organism-based; details: in vivo; summary of the method: as §3
# Staphylococcus aureus [15] = experiment: Antimicrobial activity against NorA deficient Staphylococcus aureus SA-K1902 by microdilution method; type: organism-based; details: in vivo; summary of the method: as §3
# [16] = molecular target: T1, Quinolone resistance protein NorA (Staphylococcus aureus); experiment: Inhibition of NorA in Staphylococcus aureus SA-K2378 assessed as synergistic potentiation of ciprofloxacin-induced antimicrobial activity at 0.78 ug/ml by microdilution method based Checkerboard assay
# Staphylococcus aureus [17] = experiment: Antimicrobial activity against mepA deficient Staphylococcus aureus SA-K2885 by microdilution method; type: organism-based; details: in vivo
# Summary of the method: (§4)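 CLSI broth microdilution MIC of the compound alone in norA-deleted strains. SA-K2885 carries empty pALC2073 and SA-K2886 carries pALC2073-mepA (xyl/tetO promoter). 0.05 µg/mL tetracycline was present throughout to induce.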
# Staphylococcus aureus [18] = experiment: Antimicrobial activity against mepA overexpressing Staphylococcus aureus SA-K2886 by microdilution method; type: organism-based; details: in vivo; summary of the method: as §4
Compound,MIC (Staphylococcus aureus [1]) [mg/L],inhibition [2],Activity [3] [µg/mL],inhibition [4],IC50 [5] [µM],inhibition [6] [%],inhibition (Staphylococcus aureus [7]),MIC (Staphylococcus aureus [8]) [µM],inhibition [9],MIC (Staphylococcus aureus [10]) [mg/L],Activity (Staphylococcus aureus [11]),synergistic potentiation of ciprofloxacin activity (Staphylococcus aureus [12]),CC50 at 24 h [13] [mg/L],MIC (Staphylococcus aureus [14]) [mg/L],MIC (Staphylococcus aureus [15]) [mg/L],fold change (FC) [16],MIC (Staphylococcus aureus [17]) [mg/L],MIC (Staphylococcus aureus [18]) [mg/L]
CCCOc1ccc(-c2cc(OCCN3CCc4cc(OC)c(OC)cc4C3)c3c(OC)cc(OC)cc3n2)cc1,100,Active,< 100,Active,1.6,86.5,Active,179,Active,100,inactive,Active,–,–,–,–,–,–
CCCOc1ccc(-c2cc(OCCN3CCCCC3)c3ccc(OC)cc3n2)cc1,> 100,–,3.13,–,4,100,Active,238,Active,50,–,Active,71.5,–,–,–,–,–
O=C(O)c1cn(C2CC2)c2cc(N3CCNCC3)c(F)cc2c1=O [CIPROFLOXACIN],0.63,–,–,–,–,–,–,–,–,0.31,–,–,139,2.5,0.31,–,–,–
CCCOc1ccc(-c2cc(OCCN(CC)CC)c3ccccc3n2)cc1,> 100,Active,12.5,–,–,–,–,> 241,–,100,inactive,–,–,–,50,–,–,–
CCCOc1ccc(-c2cc(OCCN(CC)CC)c3cc(OC)ccc3n2)cc1,50,–,6.25,–,4.7,99,Active,122,Active,50,–,Active,5,–,–,–,–,–
COC(=O)[C@H]1[C@H]2C[C@@H]3c4[nH]c5cc(OC)ccc5c4CCN3C[C@H]2C[C@@H](OC(=O)c2cc(OC)c(OC)c(OC)c2)[C@@H]1OC [RESERPINE],> 100,Active,> 100,–,–,–,–,> 164,–,> 100,inactive,–,–,–,> 100,–,–,–
CCCOc1ccc(-c2cc(OCCN(CC)CC)c3ccc(OC)cc3n2)cc1,> 100,Active,6.25,Active,4.7,100,Active,> 245,Active,50,inactive,Active,7.7,–,25,16,–,–
CC[n+]1c(-c2ccccc2)c2cc(N)ccc2c2ccc(N)cc21.[Br-] [HOMIDIUM BROMIDE],–,–,–,–,–,–,–,–,–,–,–,–,–,–,–,–,0.63,25
CCCOc1ccc(-c2cc(OCCN3CCc4cc(OC)c(OC)cc4C3)c3cc(OC)cc(OC)c3n2)cc1,25,Active,3.13,Active,3.8,86.7,Active,45,Active,25,inactive,Active,–,–,25,8,–,–
